Published values pooled from the literature.
Observed: enzyme activity
Action: inhibitor
ABL1: Tyrosine-protein kinase ABL1 (ABL1, Homo sapiens, UniProt P00519)
ABL1 G250E: Tyrosine-protein kinase ABL1 (ABL1, Homo sapiens, UniProt P00519, G250E)
ABL1 T315I: Tyrosine-protein kinase ABL1 (ABL1, Homo sapiens, UniProt P00519, T315I)
ABL1 E255K: Tyrosine-protein kinase ABL1 (ABL1, Homo sapiens, UniProt P00519, E255K)

CN(C)C1CCN(CC#Cc2nn(C3CCCC3)c3nc(NCc4ccccc4)ncc23)C1 (centres unmarked) — inhibition (ABL1; FRET; 1 µM): 6%
COc1cc2ncnc(Nc3ccc(Oc4ccccc4)c(C)c3C)c2cc1OC — inhibition (ABL1 G250E; 1 µM): 4%
COc1cc(-c2cc(-c3ccc(N4CCNCC4)cc3)cnc2N)cc(OC)c1OC — inhibition (Tyrosine-protein kinase ABL1 (ABL1, Homo sapiens, UniProt P00519, Y253F); 0.1 µM): 83%
CS(=O)(=O)Nc1cccc(-c2csc(NC(=O)CSc3nc4nccnc4c(=O)n3CCc3ccccc3)n2)c1 — inhibition (ABL1 T315I; 10 µM): -2%
CNCc1ccc(-c2cc(-c3nc(-c4ccc(S(=O)(=O)C(C)C)cc4)cnc3N)on2)cc1 — inhibition (ABL1; 2 µM): 34%
CNc1cccc2cc(C(=O)Nc3ccc(C(=O)O)cc3)c(=O)[nH]c12 — inhibition (Tyrosine-protein kinase ABL1 (ABL1, Homo sapiens, UniProt P00519, Q252H); 10 µM): 0.4%
COc1cc2nccc(Oc3ccc(NC(=O)c4c5n(n(-c6ccc(F)cc6)c4=O)CCCC5)cc3)c2cc1OC — inhibition (ABL1; 0.1 µM): 26%
O=C(CSc1nc2nccnc2c(=O)n1CCc1ccccc1)Nc1nccs1 — inhibition (ABL1 E255K; 10 µM): -1%
CSc1nc(C)c(-c2ccnc(Nc3ccc(N4CCOCC4)cc3)c2)[nH]1 — inhibition (ABL1; 10 µM): 19.3%
CC/C(=N\NC(=O)NCc1cccc(O)c1)c1ccc(O)c(C)c1O — inhibition (ABL1 E255K; 0.1 µM): -3.4%
COc1cc2ncnc(Nc3ccc(Oc4ccccc4)cc3C)c2cc1OC — inhibition (ABL1 G250E; 1 µM): 14%
CNC(=O)c1cc2c(Oc3ccc(NC(=O)C4(C(=O)Nc5ccc(F)cc5)CC4)cc3)ccnc2cc1OC — inhibition (ABL1; radiometric; 1 µM): 70%
CCCS(=O)(=O)Nc1ccc(F)c(C(=O)c2c[nH]c3ncc(-c4ccc(Cl)cc4)cc23)c1F — inhibition (ABL1; 1 µM): < 20%
C=CC(=O)Nc1cc(Nc2nccc(Nc3cc(Cl)c(F)cc3C(C)(C)O)n2)c(OC)cc1N1CC[C@@H](N(C)C)C1 — inhibition (ABL1 T315I; 1 µM): 18%
